The text below walks through data of ChEMBL document CHEMBL4414577, “Discovery of Pyrrolo[2,3-b]pyridine (1,7-Dideazapurine) Nucleoside Analogues as Anti-Trypanosoma cruzi Agents” (J Med Chem, 2019).

SMILES strings stand for the structures. pEC50: −log10 of the molar value.

Data set [1] is described as follows: Drug metabolism in dog liver microsomes assessed as CYP450-mediated metabolism by measuring parent compound remaining at 5 uM incubated for 15 mins in presence of NADPH by UPLC-MS analysis. To be noted: read-out: Stability. It counts as ADME, Canis lupus familiaris. In outline: (§1)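 Compound incubated with male mouse, rat, dog or pooled human S9 fractions, with NADPH (phase I) or […], sampled at 0, 15, 30 and 60 min. Read-out is percent parent remaining. Two independent experiments of two biological replicates; diclofenac and fluconazole used as assay controls.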
For orientation: Liver microsomes are a subcellular fraction often used to study metabolism.

Data set [2] is described as follows: Drug metabolism in dog liver microsomes assessed as UGT-mediated metabolism by measuring compound remaining at 5 uM incubated for 30 mins in presence of UDPGA by UPLC-MS analysis. It is filed as ADME, Canis lupus familiaris. To be noted: read-out: Stability. In outline: as §1
Data set [3] can be described thus: Drug metabolism in mouse liver microsomes assessed as CYP450-mediated metabolism by measuring parent compound remaining at 5 uM incubated for 15 mins in presence of NADPH by UPLC-MS analysis. It is filed as ADME. To be noted: read-out: Stability. Put shortly:
as §1

In data set [4] the test system is Trypanosoma cruzi. The data set is described as follows: Antitrypanosomal activity against Trypanosoma cruzi Tulahuen CL2 amastigotes infected in human MRC5 SV2 cells incubated for 7 days by chlorophenol red beta-D-galactopyranoside substrate based spectrophotometric assay. It counts as functional, organism-based. To be noted: Tulahuen CL2, MRC-5 SV2, 168 h. Put shortly:
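Intracellular amastigotes of β-galactosidase-expressing Tulahuen strain grown in MRC-5 fibroblast host cells. EC50 in μM given as mean and SEM of two or three independent experiments; some values come from a single determination.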

Data set [5] in a line: Drug metabolism in mouse liver microsomes assessed as CYP450-mediated metabolism by measuring parent compound remaining at 5 uM measured immediately in presence of NADPH by UPLC-MS analysis. It is filed as ADME. To be noted: read-out: Stability. In outline: as §1
A short description of data set [6]: Drug metabolism in rat liver microsomes assessed as UGT-mediated metabolism by measuring compound remaining at 5 uM incubated for 60 mins in presence of UDPGA by UPLC-MS analysis. It counts as ADME. To be noted: read-out: Stability. Put shortly: as §1
Data set [7] can be described thus: Drug metabolism in dog liver microsomes assessed as UGT-mediated metabolism by measuring compound remaining at 5 uM measured immediately in presence of UDPGA by UPLC-MS analysis. It counts as ADME, Canis lupus familiaris. The note with it: read-out: Stability. In outline:
as §1

Data set [8] is described as follows: Drug metabolism in dog liver microsomes assessed as CYP450-mediated metabolism by measuring parent compound remaining at 5 uM incubated for 30 mins in presence of NADPH by UPLC-MS analysis. It is filed as ADME, Canis lupus familiaris. The note with it: read-out: Stability. Put shortly:
as §1

In data set [9] the test system is Trypanosoma cruzi. The data set can be described thus: In vivo antitrypanosomal activity against Trypanosoma cruzi Y trypomastigotes infected in Swiss mouse assessed as reduction in parasitemia at 25 mg/kg, po administered twice daily for 5 days with 2 days interval for 3 cycles and measured 9 days post-infection by light microscopy relative to control. It is filed as functional. Further details: scale not given: the % may be the effect or the level left. In outline:
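Male Swiss Webster mice infected i.p. with 10⁴ Y-strain bloodstream trypomastigotes; six per group. Oral gavage from 5 dpi for 15 days (three 5-day rounds, 2 days off): test compound 25 mg/kg b.i.d., benznidazole 100 mg/kg s.i.d. Parasites counted in 5 μL tail blood to 30 dpi; mortality followed to 53 dpi.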

The nature of data set [10]: Drug metabolism in rat liver microsomes assessed as UGT-mediated metabolism by measuring compound remaining at 5 uM incubated for 15 mins in presence of UDPGA by UPLC-MS analysis. It is filed as ADME. To be noted: read-out: Stability. In outline: as §1
Data set [11] in a line: Cytotoxicity against Swiss mouse primary cardiac cells assessed as reduction in cell viability incubated for 24 hrs by PrestoBlue dye based colorimetry.
Data set [12] is described as follows: Drug metabolism in rat liver microsomes assessed as CYP450-mediated metabolism by measuring parent compound remaining at 5 uM incubated for 30 mins in presence of NADPH by UPLC-MS analysis. It is filed as ADME. The note with it: read-out: Stability. In outline: as §1
A short description of data set [13]: Selectivity index, ratio for EC50 for human MRC5 SV2 cells to EC50 for Trypanosoma cruzi Tulahuen CL2 amastigotes infected in human MRC5 SV2 cells. To be noted: read-out: Ratio EC50. It is filed as toxicity, cell-based.

Usually pEC50 stands for the negative decadic logarithm of the EC50, by convention in mol/L. In the case of `Nc1ccnc2c1c(I)cn2[C@@H]1O[C@H](CO)[C@@H](O)[C@H]1O`, the results for the remaining at 0.25 h, 5 µM in data set [1], in data set [3] and in data set [10] were 97%, 96% and 97%, respectively. Also, the remaining at 0.5 h, 5 µM stood at 94% in data set [2], 96% in [8] and 87% in data set [12]. Also, the results for the pEC50 in data set [4] and in [11] were 7.40 and less than 3.40, respectively. The remaining at 0 min, 5 µM in data set [5] and in [7] was 100% in each case. In addition, in data set [6], the remaining at 1 h, 5 µM came to 94%. Further, in [9], the Activity came out at 100%. Moreover, the selectivity ratio in data set [13] is greater than 1600.
